For 97 compounds, IC50 results are on record in PubChem BioAssay AID617 (SRMLSC, 2007).

The experiment deals with E. coli BW25113 ΔtolC growth inhibition, OD615. Put plainly: growth inhibitors of E. coli tolC mutant, dose response, strain BW25113 ΔtolC::kan (AID 617). An outline of the steps: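 Material: E. coli BW25113 ΔtolC::kan bacteria; input: inoculum from 1:1000-diluted 1.5 h subculture; medium: kanamycin-containing LB broth, 50 µg/mL; dosing: compounds in serially diluted dose-response series; incubation: 20 h exposure at 37 °C; measured by: absorbance at 615 nm; control set: chloramphenicol control, 30 µM final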
Turning to `CC(C)(C)n1c(O)c(C=Nc2ccc3c(c2)CCC3)c(=O)[nH]c1=O`, the IC50 – broadly, the midpoint of a concentration-inhibition curve – is 12.8 µM. `COc1cccc(Cn2c(Oc3cccc(C)c3)nc3c2c(=O)n(C)c(=O)n3C)c1`: the IC50 was 14.3 µM. Turning to `Cc1ccc(C)c(N2CCN(C(=O)c3ccc(NS(=O)(=O)c4c(C)noc4C)cc3)CC2)c1`, the IC50 was 13.6 µM. For `c1ccc(CC2CCN(Cc3nc(-c4ccccc4)no3)CC2)cc1`, the IC50 is 13.4 µM. Take `CCN1/C(=C(\O)c2ccccc2)C(=O)c2ccccc2S1(=O)=O`: the IC50 was 4.56 µM.

As to `O=C(CN1CCN(S(=O)(=O)c2ccc(F)cc2)CC1)Nc1ccc(Cl)c(C(F)(F)F)c1`, the IC50 is 9.07 µM. In the case of `Cc1ccc(C2C(S(C)(=O)=O)=C(O)C(=O)N2c2ccccc2)cc1` (configuration not stated) (tested in a mixture with another compound), the IC50 is 4.81 µM. Next, `Oc1ccccc1-c1nc(NCC2CCCO2)c2ccccc2n1` (configuration not stated): 90.8 µM; `CCn1c(CNc2cccc(Cl)c2)nnc1SCC(=O)OC1CCCCC1`: 17.8 µM; `CCCn1nnc(NC(=O)COc2ccc(C3CCCCC3)cc2)n1`: 9.4 µM. In the case of `O=S(=O)(Nc1nc2ccccc2nc1NCc1ccco1)c1ccc(Cl)cc1`, the IC50 is 4.77 µM. For `CC(C)COC(=O)NCCOC(=O)Nc1cccc(Cl)c1`, the IC50 is 19.6 µM. Take `Nc1nncn1C(=O)CCCN1C(=O)c2ccccc2C1=O`: the IC50 was 12.7 µM. For `CCCn1c(SCC(=O)Nc2ccccc2N2CCCCC2)nc2c1c(=O)n(C)c(=O)n2C`, the IC50 was 11.7 µM.

Regarding `CCOC(=O)Nc1ccc2c(c1)N(C(=O)N1CCN(C)CC1)c1ccccc1S2`, the IC50 was 36.9 µM.

With `Cc1cccc(C(C)(C)C)c1OCCn1ccnc1`, the IC50 is 11.8 µM. With `N#Cc1nc(COc2ccc(-c3ccccc3)cc2)oc1NCc1cccnc1`, the IC50 is 8.6 µM. With `CCOc1ccc(N(CC(=O)Nc2cccc(OC)c2)S(=O)(=O)c2c(C)noc2C)cc1`, the IC50 is 22.8 µM. In the case of `CCCCN1C(=O)C2ON(c3ccccc3C)C(c3ccco3)C2C1=O` (configuration not stated), the IC50 was 14.4 µM. On to `CC1Cc2ccccc2N1C(=O)Cn1c(=O)oc2cc(S(=O)(=O)NC3CCCC3)ccc21` (configuration not stated), for which the IC50 is 4.39 µM. As to `Cc1ccc(C(=O)N2CCN(c3cccc(Cl)c3)CC2)cc1C`, the IC50 is 10.4 µM. Next, `C=CCSc1n[nH]c(-c2ccc(OCCCC)cc2)n1`: 93.1 µM; `O=C(Nc1ccc(Cl)c(Cl)c1)OCc1cccnc1`: 13.8 µM.

On to `O=C(COC(=O)c1ccc(Oc2ccccc2)cc1)Nc1nnc(-c2ccccc2)o1`, for which the IC50 is 0.96 µM. `CCOC(=O)c1cc2sc(C)cc2n1C(C)C(=O)OCC` (configuration not stated): the IC50 is 60.6 µM. For the compound `CCOC(=O)c1ccc(NC(=O)CSc2nc(SC)ns2)cc1`, the IC50 was 9.73 µM. As for `COCc1cc(C)nc2sc3c(=O)oc(C)nc3c12`, the concentration for half-maximal inhibition (IC50) is 96.2 µM. As to `CCOC(=O)c1c(CN2CCOCC2)n(-c2ccccc2)c2ccc(O)cc12`, the IC50 was 18.3 µM.

As to `Cc1cc(C)c(C#N)c(SCc2ccc3c(c2)OCO3)n1`, the half-inhibitory concentration (IC50) is 24.6 µM. Take `O=C(Nc1ccc2oc(Cc3ccc(Cl)cc3)nc2c1)c1cccnc1`: the IC50 was 53.9 µM. For `c1csc(-c2nc3nc4ccccc4nc3n2Cc2ccc3c(c2)OCO3)c1`, the IC50 was 9.62 µM. Next, `N#CC1=C(SCC(=O)c2cc3ccccc3oc2=O)NC(=O)C(C#N)C12CCCC2` (configuration not stated): 12.7 µM; `Cc1cccc(N2CCN(C(=O)c3cc4n(n3)C(C(F)(F)F)CC(c3ccco3)N4)CC2)c1C` (configuration not stated): 6.74 µM; `CCC(=NCc1ccc2c(c1)OCO2)c1c(O)n(C2CCCCC2)c(=O)[nH]c1=O`: 12 µM. With `c1ccc(CSc2nnc(-c3ccco3)n2Cc2ccccc2)cc1`, the IC50 was 13.8 µM.

As to `O=C(OC1CCc2ccccc2C1=O)c1ccccc1O` (configuration not stated), the IC50 was 27.7 µM. As for `O=C(Nc1nnc(-c2ccc3c(c2)OCCO3)o1)c1ccc(Cc2ccccc2)cc1`, the IC50 is 3.26 µM. `Oc1c(CN2CCCCC2)cc(Br)c2cccnc12`: the IC50 was 4.8 µM. Take `N#Cc1nc(COc2ccc(Br)cc2)oc1NCCCn1ccnc1`: the IC50 is 23.7 µM.

As for `O=C(Nc1ccc(C(F)(F)F)cc1Cl)c1ccc(Cn2cc(Br)cn2)o1`, the IC50 is 9.95 µM. Take `COCCn1nnnc1C(C(C)C)N(Cc1ccccc1)Cc1cc2cc(OC)ccc2[nH]c1=O` (configuration not stated): the IC50 was 11 µM.

As for `COc1cc(NS(=O)(=O)c2ccc(Br)cc2)c(OC)cc1NC(=O)c1ccco1`, the IC50 was 25.3 µM. With `Cc1cc(NC(=O)c2ccccc2)sc1C`, the IC50 is 5.59 µM.

`CC1CC(C)CN(c2ncnc3c2cnn3Cc2ccc(Cl)cc2)C1` (configuration not stated): the IC50 is 6.08 µM. Next, `Cc1cccc(Nc2nc(-c3ccccn3)cs2)n1`: 0.68 µM. `COc1ccc(Cl)cc1N(C)C(=O)CCc1nc(-c2ccc(C)cc2)no1`: the IC50 was 15.2 µM.

As to `C=C(C)COc1ccc(-c2[nH]ncc2Oc2ccccc2OCC)c(O)c1`, the 50% inhibitory concentration (IC50) is 6.14 µM. Next, `CCOC(=O)N1CCN(c2nc3ccccc3nc2C(C#N)S(=O)(=O)c2ccc(C)cc2)CC1` (configuration not stated): 7.88 µM; `COc1ccc(-n2cnc3cc(NCc4cccs4)ccc32)cc1`: 10.6 µM; `N#Cc1nc(Cc2cccc3ccccc23)oc1NCCCn1ccnc1`: 24.2 µM. As to `Clc1ccc(OCc2nn3c(C4CCCCC4)nnc3s2)cc1`, the half-inhibitory concentration (IC50) is 9.82 µM. Regarding `COc1ccc(OC)c(C(=O)COC(=O)c2cc(C)oc2C)c1`, the IC50 is 25.1 µM. For `Cc1nc2c(C(=O)NCc3ccc4c(c3)OCO4)c[nH]n2c(=O)c1Cc1ccccc1F`, the IC50 is 2.6 µM. For the compound `CCN(c1ccccc1)S(=O)(=O)c1ccc(C(=O)Nc2nnc(COC)o2)cc1`, the IC50 was 3.23 µM.

Consider `Cc1ccc2cc(C(c3nnnn3C3CCCC3)N(Cc3cccnc3)Cc3ccco3)c(=O)[nH]c2c1` (configuration not stated), for which the IC50 was 13.7 µM.

Consider `Cc1ccc(/C(O)=C2\C(=O)C(=O)N(c3cc(C)on3)C2c2cccc(Br)c2)cc1` (configuration not stated), for which the IC50 is 13.8 µM. Regarding `Cn1c(-c2ccccc2)cc2c3no[n+]([O-])c3ccc21`, the IC50 was 5.09 µM. Next, `O=C(C1CC1)N1CCc2cc(S(=O)(=O)NCCC3=CCCCC3)ccc21`: 17.7 µM; `CCCCn1c(O)c(C(CC)=NCCc2ccccc2)c(=O)[nH]c1=O`: 14 µM; `CSc1ccc(-c2cc(=O)c3ccccc3o2)cc1`: 42.1 µM. For `COC(=O)c1c(NC(=O)c2ccc(C)o2)sc2c1CCCCC2`, the IC50 was 28.4 µM.

For the compound `O=C(Nc1ccc(S(=O)(=O)N2CCCc3ccccc32)cc1)C1CCCO1` (configuration not stated), the IC50 was 19.6 µM. With `CC(C)(C)c1ccc(Cn2nnc3c(=O)[nH]c(C4CCCN(C(=O)Cc5cccs5)C4)nc32)cc1` (configuration not stated), the IC50 is 15.6 µM. In the case of `CCSc1nnc(NC(=O)c2cccc(OCc3c(C)noc3C)c2)s1`, the IC50 was 10.8 µM. `COc1ccc(OC)c(Nc2nc(-c3cccs3)cs2)c1`: the IC50 is 28.2 µM. As to `C/C(O)=c1/ccc2cccc3nc(C)nc1c23`, the IC50 is 26 µM. Next, `O=C(COc1ccc(Cl)cc1)Nc1nnc(-c2ccc3c(c2)CCCC3)o1`: 0.25 µM; `CC(=O)OCC1=C(C(=O)O)N2C(=O)[C@@H](NC(=O)Cc3cccs3)[C@H]2SC1`: 1.01 µM.

Regarding `CN(C1CCCCC1)S(=O)(=O)c1ccc(NC(=O)c2ccc(Br)o2)cc1`, the IC50 is 10.6 µM. In the case of `Cc1ccc(S(=O)(=O)Nc2cccc(-c3cn4ccsc4n3)c2)cc1`, the IC50 is 15.5 µM. As for `COc1ccc(C(=O)C(CN2CCOCC2)c2ccccc2)cc1F` (configuration not stated), the IC50 is 17.7 µM.

In the case of `COc1ccc(Nc2nc(N3CCCC3)c3ccccc3n2)cc1`, the IC50 is 18.3 µM. As to `O=C(Nc1nnc(-c2ccc3c(c2)CCCC3)o1)C1COc2ccccc2O1` (configuration not stated), the IC50 was 0.45 µM.

In the case of `CC1Oc2ccccc2N(Cc2ccccc2Cl)C1=O` (configuration not stated), the IC50 is 27.9 µM. Regarding `CCOC(=O)c1cc2cc(-c3c(C(=O)OCC)oc4cc(O)cc(O)c4c3=O)ccc2o1`, the IC50 is 7.59 µM. With `CCc1nc2sc3ccccc3c(=O)c2c(=O)n1Cc1ccco1` the figure was 17.1 µM; with `O=C(Nc1cccc(Br)c1)c1cc2ccccc2o1`, 0.98 µM; with `COc1ccc(NS(=O)(=O)c2cc(C)ccc2NC(=O)c2cc(C)oc2C)cc1`, 58.6 µM.

Regarding `CCCc1[nH]nc2c1C(c1ccc(OC)c(CSC3=NCCS3)c1)C(C#N)=C(N)O2` (configuration not stated), the IC50 is 69.6 µM.

For `Cc1ccc2c(CC(=O)OCc3nc(N)nc(Nc4ccccc4C)n3)coc2c1`, the IC50 was 10 µM. Consider `CCOC(=O)C1CN(c2cc3c(cc2F)c(=O)c(C(=O)O)cn3CC)OC1C(=O)OCC` (configuration not stated), for which the half-inhibitory concentration (IC50) was 0.81 µM. Regarding `Cc1ccccc1OCCCCc1c(C)n[nH]c1C`, the IC50 was 3.74 µM. Take `CCOc1ccc(S(=O)(=O)Nc2cc(Cl)ccc2O)cc1`: the IC50 was 9.22 µM. Next, `Cc1nnc(NC(=O)c2ccc(S(=O)(=O)N(C)Cc3ccccc3)cc2)o1`: 3.87 µM; `CCN(c1cccc(C(F)(F)F)c1)S(=O)(=O)c1ccc2c(c1)CCN2C(=O)C1CC1`: 50.9 µM. With `CCCOc1ccccc1C1CC(=O)Nc2cc3c(cc21)OCCO3` (configuration not stated), the IC50 is 24.1 µM.

Regarding `Cc1ccc(S(=O)(=O)Nc2cccc3ncccc23)s1`, the IC50 was 1.65 µM. As to `O=S(=O)(c1ccccc1)N1CCN(Cc2ccccc2C(F)(F)F)CC1`, the IC50 is 16.8 µM. Turning to `O=C(NC1CCCC1)c1sc(=S)n2c1[nH]c(=O)c1ccccc12`, the IC50 is 0.56 µM.

For `CCOc1cc(C)c(Cl)cc1S(=O)(=O)n1nnc2ccccc21`, the IC50 is 11.6 µM. Regarding `O=C(c1ccccc1CCc1ccccc1)N1CCN(c2ccccn2)CC1`, the IC50 was 8.38 µM. `CCCCc1c(C)nn(-c2nnc3c4ccccc4n(CC)c3n2)c1C`: the IC50 is 1.77 µM. With `O=C(c1ccc(COc2ccccc2Br)o1)N1CCCCCC1` the figure was 98.8 µM; with `Cc1ccc(Cn2ncn3c(cc4ccccc43)c2=O)cc1`, 14.1 µM. Consider `CCCc1cc(C(=O)Cc2ccc(C(=O)OCC)o2)c(O)cc1O`, for which the IC50 is 18.6 µM. Next, `COc1ccc(/C(O)=C2\C(=O)C(=O)N(CC3CCCO3)C2c2cc(OC)ccc2OC)cc1` (configuration not stated): 11.8 µM; `O=C(c1ccc(COc2ccccc2Cl)o1)N1CCN(c2ccccc2)CC1`: 8.64 µM.
